Published values gathered from unrelated publications.
Lines come from different studies, so protocols differ.
MAP2K3: Dual specificity mitogen-activated protein kinase kinase 3 (MAP2K3, Homo sapiens, UniProt P46734)
BCHE: Cholinesterase (BCHE, Equus caballus, UniProt P81908)

| SMILES | target | assay | conditions | endpoint | value |
| --- | --- | --- | --- | --- | --- |
| CCN(CC)CCCC[C@H](NC(=O)[C@H](CC(C)C)NC(=O)[C@H](C)NC(=O)[C@H](Cc1ccccc1)NC(=O)c1ccc(C(C)(C)C)cc1)C(=O)N[C@@H](CO)C(=O)OC | Transcription initiation factor TFIID subunit 1-like, BD2 (TAF1L, Homo sapiens, UniProt Q8IZX4) | thermal stability, DSF | 25 µM | ΔTm | 0.72 °C |
| Cn1cc(-c2cccc(N3CCc4c(sc5c4CC(C)(C)C5)C3=O)c2CO)cc(Nc2ccncn2)c1=O | MAP2K3 | enzyme activity, inhibitor | 1 µM | inhibition | 2% |
| Cc1nn(C)cc1-c1nc2c(N3CCN(Cc4ccc(Cl)cc4)CC3)c(Cl)cnc2[nH]1 | Mitogen-activated protein kinase kinase kinase 6 (MAP3K6, Homo sapiens, UniProt O95382) | binding, competition with immobilised ligand | 1 µM | remaining binding | 100% |
| COc1cc2c(cc1OC)C(=O)N(CC1CCN(Cc3ccsc3)CC1)C2 | BCHE | enzyme activity, inhibitor, Ellman | 1 µM | inhibition | -6.1% |
| Nc1ncc(-c2nc(N3CCOCC3)nc(N3CCOCC3)n2)c(C(F)F)n1 | MAP2K3 | binding, competition with immobilised ligand | 10 µM | remaining binding | 78% |
| O=c1ccc2ccc3occc3c2o1 | Aldehyde dehydrogenase, dimeric NADP-preferring (ALDH3A1, Homo sapiens, UniProt P30838) | enzyme activity, inhibitor, absorbance | 10 µM | activity vs control | 28.3% |
| COc1nccc(CN2Cc3cc(OC)c(OC)cc3C2=O)n1 | BCHE | enzyme activity, inhibitor, Ellman | 1 µM | inhibition | 6.1% |
| COc1ncccc1-c1cnn2ccc(N3CCN(C(=O)OC(C)C)CC3)nc12 | SRSF protein kinase 2 (SRPK2, Homo sapiens, UniProt P78362) | binding, competition with immobilised ligand | 1 µM | remaining binding | 28% |
| COc1cc2c(cc1OC)C(=O)N(CC1CCNCC1)C2 | BCHE | enzyme activity, inhibitor, Ellman | 1 µM | inhibition | 6.8% |
| C#Cc1n[nH]c2c(-c3cn([C@@H](C)c4ccccn4)c(=O)[nH]c3=O)cc(F)cc12 | Serine/threonine-protein kinase Nek2 (NEK2, Homo sapiens, UniProt P51955) | enzyme activity, inhibitor | 0.1 µM | inhibition | 12% |
